Experimental data gathered from unrelated publications.
Compare with care: the assays were run in different laboratories.

Cc1cccc(F)c1N1CCC(N2Cc3cn(CC(C)(F)F)nc3N(Cc3ccccc3C(F)(F)F)C2=O)CC1  solubility (aqueous buffer; pH 7.4): 10 µM
CCOC(=O)C1=C(C)NC(C)=C(C(=O)OC)C1c1cccc(Cl)c1Cl (centres unmarked)  solubility (FaSSIF; 24 h, pH 7.4, 37 °C): 40 µg/mL
O=C(NCCN1CCCC1)c1cc(-c2ccc(CN3CCOCC3)cc2)nc2ccc(F)cc12  solubility (simulated gastric fluid; 4 h, pH 2, 37 °C, acidic): > 6490 µM
CCOc1nc2nc(C)cc(Nc3ccc(C(F)(F)F)cc3)n2n1  solubility (nephelometry; aqueous buffer; pH 6.5): 19 to 37 µM
CC(C)Cc1ccc(C(C)C(=O)O)cc1 (centres unmarked)  solubility (PBS; pH 7.4): 4580 µg/mL
COc1cccc(OC)c1-c1nc(C(=O)N[C@@H](CC(C)C)C(=O)O)cn1-c1cccc2ccccc12  solubility (aqueous buffer; pH 5): 103 µg/mL
c1ccc(CNc2nc(N3CCOc4ccccc43)nc3ccccc23)cc1  solubility (aqueous buffer; pH 5): 25.2 µg/mL
COc1ccnc(CNC(=O)c2cn(Cc3ccc(Cn4ccccc4=O)cc3)nc2C(F)(F)F)c1F  solubility (FaSSIF; 4 h, pH 6.5): 20 µg/mL
CC(C)(C)n1nc(-c2ccc3nc(OC4CCC4)ccc3c2)c(C(N)=O)c1N  solubility (PBS; pH 6.5, 25 °C): 80.6 µM
COc1ccc2c(c1)c(CC(=O)O)c(C)n2C(=O)c1ccc(Cl)cc1  solubility (PBS; 20 h, pH 7.4, 20 °C): 246 µg/mL
Cl.Clc1ccc2c(c1)nc(NCCNCc1ccccc1)n2Cc1ccccc1  solubility (shake flask; aqueous buffer; 20 h, pH 6.5, 25 °C): 25 µM
COc1cc(OC)cc(N(CCNC(C)C)c2ccc3ncc(-c4cnn(C)c4)nc3c2)c1  solubility (aqueous buffer; pH 3.96): 23200 µg/mL
O=C(Nc1cc(F)c(F)c(F)c1)c1ccc(F)c(S(=O)(=O)NCc2cccc(B(O)O)c2)c1  solubility (aqueous buffer; pH 7.4): 427 µg/mL
COc1ccc(C2CC(=O)c3c(O)cc(O)cc3O2)cc1O (centres unmarked)  solubility (shake flask; water; 24 h, 25 °C): 15.7 µg/mL
CCc1nc2nc(C)cc(Nc3ccc(Cl)cc3)n2n1  solubility (nephelometry; aqueous buffer; pH 6.5): 170 to 350 µM
CCOc1ccc2cc(-c3nn(C4CCCCC4)c(N)c3C(N)=O)ccc2n1  solubility (PBS; pH 6.5, 25 °C): 88.9 µM
O=C(Nc1ccc(S(=O)(=O)N2CCC(Cl)CC2)cc1)c1ccc([N+](=O)[O-])o1  solubility (PBS; pH 7.4): 9.4 µM
[Br-].c1ccc(-c2n(Cc3ccc4ccccc4c3)cc[n+]2Cc2ccc3ccccc3c2)cc1  solubility (water): < 500 µg/mL
COc1cccc2c(NCc3ccccc3)nc(N3CCNc4ccccc43)nc12  solubility (aqueous buffer; pH 5): 28.2 µg/mL
CN1CCN(CC2CCN(c3nccc4[nH]c(-c5cccc(OCCN)c5)nc34)CC2)CC1  solubility (shake flask; aqueous buffer; pH 6.5): > 200 µM
O=C(Nc1c2c(cc3c1CCC3)CCC2)NS(=O)(=O)/C=C/c1nccs1  solubility (simulated gastric fluid; 24 h, 37 °C, acidic): < 5 µg/mL
COc1cc2ncnc3c2cc1OCCOCCOc1cc(F)c(Cl)cc1N3  solubility (HPLC; aqueous buffer; 24 h): 0.131 to 0.174 µg/mL
Fc1ccc(-c2nc3c(C4CCNCC4)nccc3[nH]2)cc1F  solubility (shake flask; aqueous buffer; pH 6.5): > 200 µM
COCc1nc2nc(C)cc(Nc3ccc(S(F)(F)(F)(F)F)cc3)n2n1  solubility (nephelometry; aqueous buffer; pH 6.5): 63 to 130 µM
Clc1cccc(Nc2nc(NCc3cccc(Br)c3)c3ccccc3n2)c1  solubility (aqueous buffer; pH 6.2): 0.02 µg/mL
Cc1c(N(C)C)c(=O)n(-c2ccccc2)n1C  solubility (PBS; pH 7.4): 46300 µg/mL
Cc1c(F)cccc1Nc1nc(NCc2ccccc2)c2ccccc2n1  solubility (aqueous buffer; pH 5): 8.4 µg/mL
NC1CCN(c2nccc3[nH]c(-c4ccc(F)c(F)c4)nc23)CC1  solubility (shake flask; aqueous buffer; pH 6.5): > 200 µM
CCOc1ccc2cc(-c3nn(C4CCC4)c(N)c3C(N)=O)cnc2c1  solubility (PBS; pH 6.5, 25 °C): 10.9 µM
CCCn1nc(C(=O)N2CCCCC2)c2c1CCC(NCCN1CCCCC1)C2 (centres unmarked)  solubility (PBS; 16 h, pH 7.4): 1740 µM
CCOc1ccc2cc(-c3nn(CC4CC4)c(N)c3C(N)=O)ccc2n1  solubility (PBS; pH 6.5, 25 °C): 10.9 µM
CN1C(C(=O)Nc2ccccn2)=C(O)c2ccccc2S1(=O)=O  solubility (shake flask; aqueous buffer; 48 h, pH 6.5): 7 to 9 µg/mL
c1ccc(CNc2nc(N3CCNc4ccccc43)nc3ccccc23)cc1  solubility (aqueous buffer; pH 6.2): 18 µg/mL
Cc1ccc(-c2ccccc2C(=O)Nc2c(C)cccc2C(=O)O)cc1  solubility (shake flask; aqueous buffer; 24 h, pH 6.5, 25 °C): 175 µM
COc1c(N2CCNC(C)C2)c(F)cc2c(=O)c(C(=O)NCCCN(C)C)cn(C3CC3)c12 (racemic)  solubility (water): 72000 µM
CC(=O)N1CCN(c2ccc(OCC3COC(Cn4ccnc4)(c4ccc(Cl)cc4Cl)O3)cc2)CC1 (centres unmarked)  solubility (PBS; pH 7.4): 55.6 µM
O=C(O)c1ccc(-c2nnc(-c3ncccn3)nn2)cc1  solubility (water): ≤ 200 µM
Cc1c(F)cccc1NC(=O)Nc1ccc(Cl)c(S(=O)(=O)[C@H]2CCCNC2)c1O  solubility (aqueous buffer; 4 h, pH 3): 161 µg/mL
NCCCNc1nc2cc(Br)ccc2n1Cc1ccccc1  solubility (shake flask; aqueous buffer; 20 h, pH 6.5, 25 °C): 100 µM
CC(=O)N[C@@H](CC(N)=O)C(=O)N[C@@H](CCCNC(=N)N)C(=O)N[C@@H](CC(C)C)C(=O)N[C@H]1CSSC[C@@H](C(=O)N[C@H](C(N)=O)[C@@H](C)O)NC(=O)[C@H](CCCNC(=N)N)NC(=O)[C@H](Cc2c[nH]cn2)NC(=O)[C@H](C)NC(=O)CNC(=O)[C@H](Cc2c[nH]c3ccccc23)NC(=O)[C@H](CC(=O)O)NC(=O)[C@H](CCC(N)=O)NC(=O)[C@H](Cc2c[nH]c3ccccc23)NC(=O)[C@H](C(C)C)NC1=O  solubility (PBS; pH 7.4): 1050 µg/mL
FC(F)(F)c1ccc2c(c1)nc(N1CCNCC1)n2Cc1ccccc1  solubility (shake flask; aqueous buffer; 20 h, pH 6.5, 25 °C): 200 µM
CSC[C@H]1O[C@@H](n2cnc3c(N)ncnc32)[C@H](O)[C@@H]1O  solubility (PBS): 110 µM
CCOc1ccc2cc(-c3nn(C4CCCC4)c(N)c3C(N)=O)cnc2c1  solubility (PBS; pH 6.5, 25 °C): 98.7 µM
O=C(c1ccccn1)N(Cc1cccs1)C1(C(=O)NC2CCCCC2)CCCCC1  solubility (aqueous buffer; pH 6.2): 6.6 µg/mL
CN1CCN([C@H]2CC[C@@H](Nc3nccc4[nH]c(-c5cc(F)cc(F)c5)nc34)CC2)CC1  solubility (shake flask; aqueous buffer; pH 6.5): > 200 µM
OCCOc1cccc2c(NCc3ccccc3)nc(N3CCOc4ccccc43)nc12  solubility (aqueous buffer; pH 5): 21.5 µg/mL
Cl.Clc1ccc2c(nc(N3CCNCC3)n2Cc2ccccc2)c1-c1ccccc1  solubility (shake flask; aqueous buffer; 20 h, pH 6.5, 25 °C): 195 µM
OCCOc1ccccc1  solubility (PBS; 48 h, pH 7.4, 25 °C): 180000 µM
CC(C)CC(=O)N1CCC[C@H](COc2cccc3c2C(N)=NS(=O)(=O)N3)C1  solubility (ethanol): 1230 µM
O=C(CCCCCCC(=O)Nc1ccccc1)NO  solubility (HPLC; water; 48 h, pH 6, 25 °C): 160 µg/mL
Cc1ccc(S(=O)(=O)NCc2ccc(C(=O)NCCN(Cc3ccccc3)C(C)C)cc2)cc1  solubility (aqueous buffer; pH 6.2): 0.12 µg/mL
Brc1ccccc1CNc1nc(NCc2ccccc2)c2ccccc2n1  solubility (aqueous buffer; pH 7.4): 0.14 µg/mL
Cc1cc(Nc2ccc(C(F)(F)F)cc2)n2nc(C3CC3)nc2n1  solubility (nephelometry; aqueous buffer; pH 6.5): 38 to 75 µM
[Cl-].c1ccc2nc(Cn3c[n+](Cc4ccc5ccccc5n4)c4ccccc43)ccc2c1  solubility (water): > 500 µg/mL
Cc1ccc(Nc2nc(NCc3ccccc3)c3ccccc3n2)cc1F  solubility (aqueous buffer; pH 6.2): 0.04 µg/mL
N=C(N)NCc1ccc(NC(=O)c2ccc(C(=O)Nc3ccc(C4=CCN(C(=N)N)CC4)cc3)cn2)cc1  solubility (shake flask; aqueous buffer; pH 7.4): 4.5 µg/mL
